# Columns and labels:
# [1] = Inhibition of WR99210-resistant form-A Plasmodium falciparum DHFR-TS I51N, C59R, N108S, L164I, D54N mutant expressed in Escherichia coli BL21(DE3)
# How it was run: (§1)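 The recombinant enzyme was expressed in E. coli BL21(DE3) and purified by methotrexate-Sepharose affinity chromatography. Each reaction was started by adding 0.008 to 0.01 U of enzyme in the presence of varying inhibitor amounts. DHFR activity was read on a microplate spectrophotometer, and IC50 was taken from the inhibition data.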
# [2] = Inhibition of WR99210-resistant form-1 Plasmodium falciparum I51N, C59R, N108S, I164L mutant expressed in Escherichia coli BL21(DE3) by Michaelis-Menten based competitive inhibition assay
# [3] = Inhibition of WR99210-resistant form-3 Plasmodium falciparum N51I, C59R, N108T, I164L mutant expressed in Escherichia coli BL21(DE3); how it was run: as §1
# [4] = Inhibition of WR99210-resistant form-3 Plasmodium falciparum N51I, C59R, N108T, I164L mutant expressed in Escherichia coli BL21(DE3) by Michaelis-Menten based competitive inhibition assay
# [5] = Inhibition of WR99210-resistant form-2 Plasmodium falciparum N51I, C59R, N108S, I164L mutant expressed in Escherichia coli BL21(DE3) by Michaelis-Menten based competitive inhibition assay
# [6] = Inhibition of pyrimethamine-resistant form-3 Plasmodium falciparum N51I, C59R, S108N, I164L, I150V, N182I, N201D mutant expressed in Escherichia coli BL21(DE3) by Michaelis-Menten based competitive inhibition assay
# [7] = Inhibition of pyrimethamine-resistant form-3 Plasmodium falciparum N51I, C59R, S108N, I164L, I150V, N182I, N201D mutant expressed in Escherichia coli BL21(DE3); how it was run: as §1
# [8] = Inhibition of Plasmodium falciparum DHFR-TS QM template N51I, C59R, S108N, I164L mutant expressed in Escherichia coli BL21(DE3); how it was run: as §1
# [9] = Inhibition of pyrimethamine-resistant form-1 Plasmodium falciparum N51I, C59R, S108N, I164L, D187A mutant expressed in Escherichia coli BL21(DE3) by Michaelis-Menten based competitive inhibition assay
# [10] = Inhibition of WR99210-resistant form-2 Plasmodium falciparum N51I, C59R, N108S, I164L mutant expressed in Escherichia coli BL21(DE3); how it was run: as §1
# [11] = Inhibition of WR99210-resistant form-1 Plasmodium falciparum I51N, C59R, N108S, I164L mutant expressed in Escherichia coli BL21(DE3); how it was run: as §1
# [12] = Inhibition of pyrimethamine-resistant form-1 Plasmodium falciparum N51I, C59R, S108N, I164L, D187A mutant expressed in Escherichia coli BL21(DE3); how it was run: as §1
# [13] = Inhibition of Plasmodium falciparum DHFR QM template N51I, C59R, S108N, I164L mutant expressed in Escherichia coli BL21(DE3); how it was run: as §1
# [14] = Inhibition of Plasmodium falciparum DHFR-TS QM template N51I, C59R, S108N, I164L mutant expressed in Escherichia coli BL21(DE3) by Michaelis-Menten based competitive inhibition assay
# [15] = Inhibition of Plasmodium falciparum DHFR QM template N51I, C59R, S108N, I164L mutant expressed in Escherichia coli BL21(DE3) by Michaelis-Menten based competitive inhibition assay
# [16] = target: T1, Bifunctional dihydrofolate reductase-thymidylate synthase (Plasmodium falciparum (isolate 3D7), UniProt Q8I1R6, C59R/I164L/K96N/N51I/S108N); test: Inhibition of pyrimethamine-resistant form-2 Plasmodium falciparum N51I, C59R, S108N, I164L, K96N mutant expressed in Escherichia coli BL21(DE3)
# T1 sequence (Q8I1R6 whole entry N51I/C59R/K96N/S108N/I164L): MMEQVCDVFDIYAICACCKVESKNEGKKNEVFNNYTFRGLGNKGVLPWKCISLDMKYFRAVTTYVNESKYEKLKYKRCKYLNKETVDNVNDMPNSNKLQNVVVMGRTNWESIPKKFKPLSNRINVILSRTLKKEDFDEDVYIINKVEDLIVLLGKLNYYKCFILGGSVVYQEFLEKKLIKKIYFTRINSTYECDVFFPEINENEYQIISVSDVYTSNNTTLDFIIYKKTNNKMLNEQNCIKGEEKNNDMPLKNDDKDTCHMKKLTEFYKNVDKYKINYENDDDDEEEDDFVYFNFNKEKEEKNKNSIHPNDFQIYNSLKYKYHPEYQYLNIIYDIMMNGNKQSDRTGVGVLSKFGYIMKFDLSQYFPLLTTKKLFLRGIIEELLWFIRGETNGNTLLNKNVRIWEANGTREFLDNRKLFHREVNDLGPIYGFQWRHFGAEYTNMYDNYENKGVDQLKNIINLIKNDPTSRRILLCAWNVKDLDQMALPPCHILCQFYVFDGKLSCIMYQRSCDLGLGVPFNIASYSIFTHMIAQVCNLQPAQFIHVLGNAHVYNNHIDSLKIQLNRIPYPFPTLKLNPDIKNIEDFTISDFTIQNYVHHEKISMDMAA
# [17] = target: T1, Bifunctional dihydrofolate reductase-thymidylate synthase; test: Inhibition of pyrimethamine-resistant form-2 Plasmodium falciparum N51I, C59R, S108N, I164L, K96N mutant expressed in Escherichia coli BL21(DE3) by Michaelis-Menten based competitive inhibition assay
Compound,IC50 [1] [nM],Ki [2] [nM],IC50 [3] [nM],Ki [4] [nM],Ki [5] [nM],Ki [6] [nM],IC50 [7] [nM],IC50 [8] [nM],Ki [9] [nM],IC50 [10] [nM],IC50 [11] [nM],IC50 [12] [nM],IC50 [13] [nM],Ki [14] [nM],Ki [15] [nM],IC50 [16] [nM],Ki [17] [nM]
CCc1nc(N)nc(N)c1-c1ccc(Cl)cc1 [PYRIMETHAMINE],7200,3.57,1820,15.5,7.26,1.07,3470,170,1.24,10,90,870,420,2.1,1.9,,
CC1(C)N=C(N)N=C(N)N1OCCCOc1cc(Cl)c(Cl)cc1Cl,40000,8.09,680,72.4,17.6,147,920,160,514,60,200,50,50,209,859,90,292

# From ChEMBL document CHEMBL1137664, “Conflicting requirements of Plasmodium falciparum dihydrofolate reductase mutations conferring resistance to pyrimethamine-WR99210 combination” (Antimicrob Agents Chemother, 2007)
